Screens deposited in PubChem by Broad Institute.
E-selectin induc: induces E-selectin expression in human endothelial cells; HUVEC E-selectin immunofluorescence imaging; normalized: neutral wells 0, TNF-alpha wells 100; P16581; actives 0.37% (n = 260,000); activation, % at 7.58 µM;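 active means mean E-selectin-positive cell signal at least 10% of the positive control, reached in at least 60% of replicates, without over 20% cell loss; inconclusive means no rule given, readout overlaps actives, possibly toxicity-flagged; inactive means the rest, including those meeting only one limit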
Target sequence (P16581 whole entry, looked up): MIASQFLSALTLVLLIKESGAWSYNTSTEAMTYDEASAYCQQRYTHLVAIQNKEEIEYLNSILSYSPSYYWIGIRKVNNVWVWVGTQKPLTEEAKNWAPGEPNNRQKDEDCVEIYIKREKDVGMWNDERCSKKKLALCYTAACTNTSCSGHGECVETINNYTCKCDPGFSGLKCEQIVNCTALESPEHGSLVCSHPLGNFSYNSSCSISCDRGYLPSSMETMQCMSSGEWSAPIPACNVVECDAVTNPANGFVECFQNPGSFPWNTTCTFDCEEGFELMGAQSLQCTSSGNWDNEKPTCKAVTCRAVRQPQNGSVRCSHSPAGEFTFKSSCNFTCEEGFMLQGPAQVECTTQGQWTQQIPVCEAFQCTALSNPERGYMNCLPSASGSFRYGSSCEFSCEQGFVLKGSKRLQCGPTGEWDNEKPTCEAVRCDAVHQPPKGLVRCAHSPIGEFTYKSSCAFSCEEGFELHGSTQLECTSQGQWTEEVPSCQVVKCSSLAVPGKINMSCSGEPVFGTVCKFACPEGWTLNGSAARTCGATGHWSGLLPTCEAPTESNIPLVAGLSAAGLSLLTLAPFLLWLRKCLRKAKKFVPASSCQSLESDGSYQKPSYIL
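material = human umbilical vein endothelial cells (HUVEC), E-selectin induction | quantity = 3,000 cells/well | medium = EGM-2 growth medium on 0.1% gelatin-coated wells | technique = immunofluorescence imaging | read-out basis = % PE-positive cells | control set = TNF-alpha positive control, DMSO neutral control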
DENV2 CPE: DENV2-induced cell death inhibition; CPE inhibition, % at 9.99 µM; actives 1.7% (n = 350,000); DENV2-infected cells, cytopathic effect rescue, plate reader; in the data active means CPE inhibition above about 20%, passing the limit was not always enough; inconclusive means no clear call, values can overlap the other calls; tested in BHK-21 cells;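 further: 0% = median of neutral control wells and 100% = median of positive control wells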
Ecoli rRNA inh: inhibits bacterial ribosomal RNA function over humanized ribosomes; actives 1.6% (n = 350,000); E. coli WT GFP vs humanized-ribosome RFP mutants, fluorescence, 24 h; active compounds read low; DMSO median 0, no signal -100; GFP signal change (wild-type ribosome), % (concentration not given with the values);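 active means significant combined selectivity score with lowered wild-type GFP, culture density cut under 30%, mutant RFP and density less affected; inactive means any of these conditions unmet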
miR122 inh: blocks miR-122 activity in Huh7 sensor cells; Huh7 miR-122 Renilla luciferase sensor, 48 h; neutral wells = 0, positive control = 100; activation (reporter increase), % at 12.5 µM; actives 0.3% (n = 340,000); AID 602342;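 active means mean replicate activation score at least 90 and every replicate individually at or above 90; inconclusive means only one of the two criteria met; inactive means neither criterion met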;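 further: higher luciferase means less miR-122 activity so hits act as miR-122 inhibitors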
Cneo AK release: causes C. neoformans cell lysis; adenylate kinase release luminescence, 4 h; normalised: neutral wells 0, clomiphene wells 100; lysis activity, % at 15 µM; actives 0.2% (n = 360,000); AID 651654;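 active means mean lysis activity across replicates of at least 80%, whatever share of replicates individually reach that level; inactive means mean lysis activity below 80%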
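Assay system: log-phase C. neoformans yeast / Quantity: yeast cell density of 5 × 10^6 cells/mL / Medium: fresh YPD growth medium / Compound: single dose / Timing: static 4 h at 37 °C with compound, 1 h detection / Measured by: adenylate kinase release luminescence / Read-out: lysis from increased AK signal / Benchmarks: Clomiphene as positive lysis control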
An asterisk follows results filed as active; ? = inconclusive; / = no result given; ! = not confirmed by another sample; [ ] = remark or other dose. Rows were chosen to be rich in hits. Some 3.1% of all compounds tested hit in one or more screens of this group.

SMILES | E-selectin induc | DENV2 CPE | Ecoli rRNA inh | miR122 inh | Cneo AK release
Cc1ccc(S(=O)(=O)Nc2cccc3cccnc23)c([N+](=O)[O-])c1 | / | -11 | -51 | 100* | 4
CCOC(=O)c1csc(-c2sccc2Br)n1 | / | -7 | -27* | / | /
Cc1sc2cc3c(c(C(=O)c4ccccc4)[n+]2c1C)-c1cccc2cccc-3c12 | / | 36* | -51 | / | /
CCOC(=O)c1ccc(NC(=O)c2nc[nH]c2C(=O)NC2CCN(C(=O)OC(C)(C)C)CC2)cc1 | 0 | 68* | -7 | 0 | -2
Cc1ccc(S(=O)(=O)Nc2cccc3c2O[C@H](CN(C)C(=O)Nc2c(C)noc2C)[C@@H](C)CN([C@H](C)CO)C3=O)cc1 | 0 | 0 | 2 | 35[16.7 µM] | 42
C[C@H](CO)N1C[C@H](C)[C@@H](CN(C)S(=O)(=O)c2cccs2)Oc2ccc(NC(=O)CCCCCC(=O)Nc3ccccc3N)cc2CC1=O | 0 | 4 | 1 | 0[16.7 µM] | -1
O=C(CC1CC1)N1CC2(C1)[C@H](c1ccccc1)[C@H](CO)N2Cc1ccccn1 | 0 | 23* | -3 | / | /
C[C@H](CO)N1C[C@H](C)[C@@H](CN(C)C(=O)Nc2ccc3c(c2)OCO3)Oc2ccc(NS(C)(=O)=O)cc2CC1=O | -2 | 31* | 0 | 4[16.7 µM] | 2
O=C(c1ccccc1)c1c2c(cc3sc4ccccc4[n+]13)-c1cccc3cccc-2c13 | 179* | / | / | 37 | -1
Cc1ccccc1S(=O)(=O)NCC[C@@H]1CC[C@H](NC(=O)C2CCCC2)[C@@H](CO)O1 | 0 | 23* | 2 | -15[16.7 µM] | 1
C[C@@H]1CN([C@@H](C)CO)S(=O)(=O)c2ccc(-c3ccncc3)cc2O[C@@H]1CN(C)C(=O)Nc1ccc(C(F)(F)F)cc1 | 1 | -7 | -10 | 30[16.7 µM] | -1
COc1ccc([Si](C)(C)[C@@H]2[C@@H](CC(=O)N3Cc4ccccc4C[C@H]3CO)O[C@]3(C(=O)N(C)c4c(Br)cc(C)cc43)[C@H]2C)cc1 | / | 21* | / | / | -3
C[C@H](CO)N1C[C@H](C)[C@H](CN(C)Cc2ccc(Cl)c(Cl)c2)Oc2ccc(NS(=O)(=O)c3ccccc3)cc2C1=O | 0 | ? | 0 | -1[16.7 µM] | 1
Cc1cccc(-c2ccc([C@@H]3[C@@H](CO)N4C(=O)CN(C(=O)c5cnccn5)C[C@H]34)cc2)c1 | / | / | -2 | / | /
COc1ccc2c3c([nH]c2c1)[C@@H](CO)N(Cc1nccs1)CC31CCN(Cc2nccs2)CC1 | 0 | -6 | 4 | / | /
O=C(COc1ccccc1F)c1ccc(O)cc1O | / | / | / | 218* | 1
COc1ccc2c3c([nH]c2c1)[C@H](CO)N(C(C)=O)CC31CN(C(=O)c2cccc(F)c2)C1 | 0 | 83* | -2 | / | /
CCCCC1=CC2=CC(=O)C(C)(OC(=O)CC)C(=O)C2=CN1CCc1c[nH]c2ccccc12 (centres undefined) | 0 | 20* | 9 | -1 | 4
Cc1noc(C)c1S(=O)(=O)N(C)C[C@H]1Oc2ccc(NC(=O)Cn3cnnn3)cc2CC(=O)N([C@H](C)CO)C[C@H]1C | -8 | -7 | 2 | 2[16.7 µM] | 3
COc1ccc(-c2cc(C(=O)Nc3ccc(S(=O)(=O)Nc4ncccn4)cc3)c3ccccc3n2)cc1 | 5 | 8 | 11 | 4 | 2
CN(C(=O)COC(=O)c1ccc(S(=O)(=O)N2CCOCC2)cc1)c1ccccc1 | 0 | 81* | 0 | 4 | -1
COc1ccc(S(=O)(=O)N2C[C@H](O)COC[C@@H]3O[C@@H](CC(=O)NCc4ccc(Cl)c(Cl)c4)CC[C@H]32)cc1 | 0 | 3 | -9 | 6[16.7 µM] | -3
C[C@H](CO)N1C[C@H](C)[C@@H](CN(C)Cc2ccc(Cl)c(Cl)c2)Oc2c(NC(=O)C3CC3)cccc2C1=O | -1 | 4 | -11 | 114*[16.7 µM] | -2
O=C(NC(=S)N1CCN(Cc2ccccc2)CC1)c1cccnc1 | / | -4 | 14 | -3 | -12
C[C@H]1CN([C@@H](C)CO)S(=O)(=O)c2ccc(-c3cccnc3)cc2O[C@@H]1CN(C)C(=O)CC1CC1 | 0 | -6 | -3 | -4[16.7 µM] | 5
SMILES | E-selectin induc | DENV2 CPE | Ecoli rRNA inh | miR122 inh | Cneo AK release
O=C(Nc1cccc(Cl)c1)N[C@H]1CC[C@@H](CCNC(=O)C2CCOCC2)O[C@H]1CO | 0 | 4 | -2 | / | 0
CCOc1ccc(CCNC(=O)c2ccc(CS(=O)Cc3ccc(Cl)cc3)o2)cc1OCC (centres undefined) | 0 | -7 | -32* | / | 1
CCN1/C(=C/C=C/c2oc3ccc(-c4ccccc4)cc3[n+]2CC)Oc2ccc(-c3ccccc3)cc21 | 218* | -3 | 87 | -11 | -7
C[C@@H]1CN([C@@H](C)CO)C(=O)c2cc(NC(=O)Nc3ccc(C(F)(F)F)cc3)ccc2O[C@@H]1CN(C)Cc1ccc(Oc2ccccc2)cc1 | 100* | 14 | 3 | 11[16.7 µM] | 5
COc1cccc(NC(=O)CN(C)CC(=O)Nc2ccccc2-c2ccccc2)c1 | 0 | 6 | -24* | 6 | -1
Nc1ccc(CC(N)c2csc(Nc3cc(Oc4ccccc4)ncn3)n2)cc1 (centres undefined) | 0 | 46* | -2 | -6 | 2
CCCNC(=O)N1[C@@H]2CNC[C@H]1C2c1ccc(-c2cccc(C#N)c2)cc1 (some centres undefined) | 0 | 21*! | -1 | / | /
COc1cc(C)ccc1OCc1cc(C(=O)N2CCC(c3ccc(F)cc3)C2)no1 (centres undefined) | / | 5 | -14* | 1 | -6
COc1ccc2c3c(n(C)c2c1)[C@H](CO)N(C(=O)Nc1ccc(F)cc1)CC31CN(C(=O)c2cccnc2)C1 | 0 | 25* | -7 | / | /
CCC1(CC)Cc2ccccc2-c2[nH]c(=S)[nH]c(=O)c21 | / | 0 | / | / | /
CC(=O)/C=C\c1ccccc1OC(=O)c1cc2ccccc2oc1=O | / | 6 | 3 | -3 | 0
CC(/C=C1\SC(=S)N(NS(=O)(=O)c2ccccc2)C1=O)=C\c1ccccc1 | 2 | ? | -43* | 4 | 2
CCCNC(=O)C[C@H]1C[C@@H]2c3cc(NC(=O)Nc4ccc(F)cc4)ccc3O[C@@H]2[C@@H](CO)O1 | 0 | 3 | 2 | 1[16.7 µM] | -6
O=C(c1ccc2nccnc2c1)N1CCN(c2ccccc2)CC1 | -1 | 35* | 5 | 3 | 4
Cc1ccc(S(=O)(=O)N2CC[C@@H]3[C@@H](CO)Nc4ccc(C#Cc5ccc(F)cc5)cc4[C@@H]32)cc1 | -1 | -4 | 1 | -4[16.7 µM] | 11
